Experimental data: the RNAGym collection of RNA variant scans (doi:10.1038/s41586-018-0170-7)

B1: tRNA (parent)
chain: GUUCCGUUGGCGUAAUGGUAACGCGUCUCCCUCCUAAGGAGAAGACUGCGGGUUCGAGUCCCGUACGGAACG

Variants of: B1
Test: yeast fitness, log relative to wild type (ln ratio); higher = fitter; tRNA-Arg(CCU), competitive growth, 37 C, 1 M NaCl
In short: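 For each genotype, fitness is defined as the natural log of its generation number over the wild type's. The tRNA-Arg(CCU) variant library was on a HIS3 centromeric plasmid in BY4742 with the chromosomal gene removed, and pools were first grown 4 generations in SC-HIS at 30 °C and then ~6.5 generations (~26.5 h) in SC-HIS 1M NaCl at 37 °C. Generations were calculated from OD-scaled log2 output/input frequency, weighted by inverse variance across replicates, using counts from 125 bp paired-end Illumina sequencing.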

Row | Variant | yeast fitness (ln)
1 | AUUCCAUUGGCGUAAUGGUAACGCGUCUCCCUCCUAAGGAGAAGAUUGCGGGUUCGAGUCCCGUACGGAACG [G1A G6A C46U] | -0.0333
2 | AUUCCAUUGGCGUAAUGGUAACGCGUCUCCCUCCUAAGGAGAAGACUGCGGGUUCGAGUCCCGUAUGGAAUG [G1A G6A C66U C71U] | -0.0242
3 | AUUCCAUUGGCGUAAUGGUAACGCGUUUCCCUCCUAAGGAGAAGACUGCGGGUUCGAGUCCCGUAUGGAGUG [G1A G6A C27U C66U A70G C71U] | -0.566
4 | AUUCCUUUGGCGUAAUGGUAACGCGUCUCCCUCCUAAGGAGAAGACUGCGGGUUCGAGUCCCGUACGGAACG [G1A G6U] | -0.0886
5 | AUUCCAUUGGCGUAAUGGUAACGCGUUUCCCUCCUAAGGAGAAGACUGCGGGUUCGAGUCCCGUACGGAAUG [G1A G6A C27U C71U] | -0.238
6 | AUUCCAUUGGCGUAAUGGUAACGCGUCUCCCUCCUAAGGAGAAGAUUGCGGGUUCGAGUCCCGUAUGGAUUG [G1A G6A C46U C66U A70U C71U] | -0.0831
7 | AUUCCAUUGGCGUAAUGGUAACGCGUCUCCCUCCUAAGGAGAAGACUGCGGGUUCGAGUCCCGUAUGGGAUG [G1A G6A C66U A69G C71U] | -0.0291
8 | AUUCCAUUGGCGUAAUGGUAACGCGUCUCCCUCCUAAGGAGAAGACUGCGGGUUCGAGUCCCGUAAGGAUCG [G1A G6A C66A A70U] | -0.0411
9 | AUUCCUUUGGCGUAAUGGUAACGCGUCUCCCUCCUAAGGAGACGAUUGCGGGUUCGAGUCCCGUACGGAGUG [G1A G6U A43C C46U A70G C71U] | -0.301
10 | AUUCCUUUGGCGUAAUGGUAACGCGUCUCCCUCCUAAGGAGACGACUGCGGGUUCGAGUCCCGUACGGAACG [G1A G6U A43C] | -0.192
11 | AUUCCAUUGGCGUAAUGGUAACGCGUCUCCCUCCUAAGGAGAAGAUUGCGGGUUCGAGUCCCGUAUGGGAUG [G1A G6A C46U C66U A69G C71U] | -0.0213
12 | AUUCCAUUGGCGUAAUGGUAACGCGUCUCCCUCCUAAGGAGAAGAUUGCGGGUUCGAGUCCCGUAUGGGUCG [G1A G6A C46U C66U A69G A70U] | -0.0453
13 | AUUCCAUUGGCGUAAUGGUAACGCGUCUCCCUCCUAAGGAGAAGAUUGCGGGUUCGAGUCCCGUAUGGGGCG [G1A G6A C46U C66U A69G A70G] | -0.136
14 | AUUCCAUUGGCGUAAUGGUAACGCGUCUCCCUCCUAAGGAGAAGAUUGCGGGUUCGAGUCCCGUACGGAUUG [G1A G6A C46U A70U C71U] | -0.0983
15 | AUUCCAUUGGCGUAAUGGUAACGCGUCUCCCUCCUAAGGAGAAGACUGCGGGUUCGAGUCCCGUAUGGGACG [G1A G6A C66U A69G] | -0.346
16 | AUUCCAUUGGCGUAAUGGUAACGCGUCUCCCUCCUAAGGAGAAGAUUGCGGGUUCGAGUCCCGUAUGGAACG [G1A G6A C46U C66U] | -0.072
17 | AUUCCAUUGGCGUAAUGGUAACGCGUCUCCCUCCUAAGGAGAAGAUUGCGGGUUCGAGUCCCGUAUGGGGUG [G1A G6A C46U C66U A69G A70G C71U] | -0.0914
18 | AUUCCAUUGGCGUAAUGGUAACGCGUCUCCCUCCUAAGGAGAAGACUGCGGGUUCGAGUCCCGUAUGGGGCG [G1A G6A C66U A69G A70G] | -0.235
19 | AUUCCAUUGGCGUAAUGGUAACGCGUCUCCCUCCUAAGGAGAAGACUGCGGGUUCGAGUCCCGUAUGGGUCG [G1A G6A C66U A69G A70U] | -0.102

Row | Variant | yeast fitness (ln)
20 | AUUCCAUUGGCGUAAUGGUAACGCGUCUCCCUCCUAAGGAGAAGAUUGCGGGUUCGAGUCCCGUACGGGAUG [G1A G6A C46U A69G C71U] | -0.252
21 | AUUCCUUUGGCGUAAUGGUAACGCGUCUCCCUCCUAAGGAGACGACUGCGGGUUCGAGUCCCGUACGGAGUG [G1A G6U A43C A70G C71U] | -0.383
22 | AUUCCAUUGGCGUAAUGGUAACGCGUCUCCCUCCUAAGGAGAAGACUGCGGGUUCGAGUCCCGUAAGGGGUG [G1A G6A C66A A69G A70G C71U] | -0.194
23 | AUUCCAUUGGCGUAAUGGUAACGCGUCUCCCUCCUAAGGAGAAGAUUGCGGGUUCGAGUCCCGUACGGAGUG [G1A G6A C46U A70G C71U] | -0.208
24 | AUUCCAUUGGCGUAAUGGUAACGCGUCUCCCUCCUAAGGAGAAGAUUGCGGGUUCGAGUCCCGUACGGGUCG [G1A G6A C46U A69G A70U] | -0.0698
25 | AUUCCAUUGGCGUAAUGGUAACGCGUCUCCCUCCUAAGGAGAAGAUUGCGGGUUCGAGUCCCGUACGGGGCG [G1A G6A C46U A69G A70G] | -0.123
26 | AUUCCAUUGGCGUAAUGGUAACGCGUCUCCCUCCUAAGGAGAAGAUUGCGGGUUCGAGUCCCGUAUGGAAUG [G1A G6A C46U C66U C71U] | 0.000947
27 | AUUCCUUUGGCGUAAUGGUAACGCGUCUCCCUCCUAAGGAGACGAUUGCGGGUUCGAGUCCCGUACGGAACG [G1A G6U A43C C46U] | -0.155
28 | AUUCCUUUGGCGUAAUGGUAACGCGUCUCCCUCCUAAGGAGACGACUGCGGGUUCGAGUCCCGUACGGGGUG [G1A G6U A43C A69G A70G C71U] | -0.398
29 | AUUCCAUUGGCGUAAUGGUAACGCGUCUCCCUCCUAAGGAGAAGAUUGCGGGUUCGAGUCCCGUAUGGAGUG [G1A G6A C46U C66U A70G C71U] | -0.0284
30 | AUUCCAUUGGCGUAAUGGUAACGCGUCUCCCUCCUAAGGAGAAGAUUGCGGGUUCGAGUCCCGUACGGAAUG [G1A G6A C46U C71U] | -0.109
31 | AUUCCAUUGGCGUAAUGGUAACGCGUCUCCCUCCUAAGGAGAAGACUGCGGGUUCGAGUCCCGUACGGAAUG [G1A G6A C71U] | -0.363
32 | AUUCCAUUGGCGUAAUGGUAACGCGUCUCCCUCCUAAGGAGAAGACUGCGGGUUCGAGUCCCGUAUGGGGUG [G1A G6A C66U A69G A70G C71U] | -0.145
33 | AUUCCUUUGGCGUAAUGGUAACGCGUCUCCCUCCUAAGGAGACGACUGCGGGUUCGAGUCCCGUACGGAUUG [G1A G6U A43C A70U C71U] | -0.303
34 | AUUCCAUUGGCGUAAUGGUAACGCGUCUCCCUCCUAAGGAGAAGAUUGCGGGUUCGAGUCCCGUAUGGGUUG [G1A G6A C46U C66U A69G A70U C71U] | -0.363
35 | AUUCCAUUGGCGUAAUGGUAACGCGUCUCCCUCCUAAGGAGAAGACUGCGGGUUCGAGUCCCGUAAGGAUUG [G1A G6A C66A A70U C71U] | -0.163
36 | AUUCCUUUGGCGUAAUGGUAACGCGUCUCCCUCCUAAGGAGACGAUUGCGGGUUCGAGUCCCGUACGGAUUG [G1A G6U A43C C46U A70U C71U] | -0.297
37 | AUUCCUUUGGCGUAAUGGUAACGCGUCUCCCUCCUAAGGAGACGACUGCGGGUUCGAGUCCCGUACGGGGCG [G1A G6U A43C A69G A70G] | -0.54
